# Experimental data from different studies.
# Observed: cell growth or viability
Structure (SMILES),cell line,test,conditions,endpoint,result
c1cc(Nc2nccc(NC3CCCCC3)n2)cc(-c2ncco2)c1,BJ,ATP luminescence,72 h,EC50,> 45 µM
Oc1ccc(Nc2nc(-c3ccc(Cl)cc3)cs2)cc1,1205Lu,MTS,48 h,IC50,86.3 µM
CC(C)Nc1ccnc(Nc2cccc(-c3cccnc3)c2)n1,BJ,ATP luminescence,72 h,EC50,> 17 µM
CN(C)C/C=C/C(=O)Nc1cc2c(Nc3ccc(F)c(Cl)c3)ncnc2cc1O[C@H]1CCOC1,KB-C2,ATP luminescence,"3 µM, 12 days, 3D culture",viability,67.7%
C[C@]12CC[C@@H]3c4ccc(O)cc4CC[C@H]3[C@@H]1CC[C@@H]2O,OVCAR-3,ATP luminescence,72 h,EC90,76.1 µM
COc1ccc(-c2ccc(-c3ccc(C(=N)N)nc3)s2)cc1,ACHN,,,GI50,1.84 µM
COC(=O)[C@H](C)Nc1ccnc(Nc2cccc(-c3cccnc3)c2)n1,BJ,ATP luminescence,72 h,EC50,> 8 µM
O=C(Nc1cncc(-c2nc3ccccc3s2)c1)c1cc([N+](=O)[O-])c(N2CCNCC2)cc1Cl,BJ,ATP luminescence,,EC50,> 15.3 µM
C=CC(=O)N1CCC[C@@H](n2nc(-c3ccc(Oc4ccccc4)cc3)c3c(N)ncnc32)C1,UPN1,ATP luminescence,72 h,GI50,4.87 µM
CCNc1ccnc(Nc2cccc(-c3cccnc3)c2)n1,BJ,ATP luminescence,72 h,EC50,> 21 µM
CC#CC(=O)N1CC[C@@H](n2cc(-c3ccc(Oc4c(F)cccc4F)cc3)c3c(N)n[nH]c(=O)c32)C1,UPN1,ATP luminescence,72 h,GI50,2.21 µM
CC(=O)c1c(C)c2cnc(Nc3ccc(N4CCNCC4)cn3)nc2n(C2CCCC2)c1=O,MDA-MB-157,resazurin,,GI50,> 5 µM
Cc1cc(Cl)c(Cl)cc1NC(=O)c1ccc(N2CCNCC2)nc1,BJ,ATP luminescence,,EC50,> 24 µM
COc1cc(-c2ccc(-c3ccc(C(=N)N)nc3)s2)cc(OC)c1OC,OVCAR-3,SRB,,GI50,2.6 µM
